Test results reported in ChEMBL document CHEMBL1123026, “Preparation and antiarthritic and analgesic activity of 4,5-diaryl-2-(substituted thio)-1H-imidazoles and their sulfoxides and sulfones” (1985).

How the values were obtained:
Assay type in all cases: functional
Mus musculus [1] = assay: Effective dose determined by mouse phenyl-p-benzoquinone writhing (PQW) assay after peroral administration; conditions: po
How it was run: (§1)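 Fasted (17-21 h) female white mice, 5-20 per double-blind test, dosed orally with compound suspended in 1% methylcellulose. 0.20 mL aqueous 0.01% phenyl-p-benzoquinone given i.p. 6 min before a 10-min observation for stretching/writhing. ED50 (dose protecting 50% of mice) calculated by the moving-average method.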

Rattus norvegicus [2] = assay: Decrease in paw volume was evaluated at dose 1 mg/kg
How it was run: (§2)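 Male Lewis rats (130-150 g) got 0.1 mL adjuvant (heat-killed Mycobacterium butyricum, 5 mg/mL in mineral oil) subplantar in the right hind paw and were left 2 weeks. Groups of 10 matched for severity were dosed orally by gavage (PVA-acacia vehicle, 10 mL/kg) for 7 days. Uninjected left hind paw volume was read the next day. % decrease = (arthritic control − treated)/(arthritic − nonarthritic control) × 100; Student's t-test.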

Rattus norvegicus [3] = assay: Effective dose determined against rat adjuvant arthritis after peroral administration; conditions: po
How it was run: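 Male Lewis rats (130-150 g) given 0.1 mL Mycobacterium butyricum adjuvant (5 mg/mL in mineral oil) s.c. into the right hind paw; arthritis developed for 2 weeks. Groups of 10 matched for severity were dosed orally by gavage in PVA-acacia vehicle (10 mL/kg) for 7 days. Uninjected left paw volume was measured the day after the last dose. Percent decrease was calculated vs arthritic and nonarthritic controls. ED50 was read from a visually fitted semilog dose-response line.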

Mus musculus [4] = assay: Effective dose by mouse phenyl-p-benzoquinone writhing (PQW)assay after peroral administration; highest dose was tested; conditions: po; how it was run: as §1
Rattus norvegicus [5] = assay: Decrease in paw volume was evaluated at dose 30 mg/kg; how it was run: as §2
Rattus norvegicus [6] = assay: Decrease in paw volume was evaluated at dose 9 mg/kg; how it was run: as §2
Rattus norvegicus [7] = assay: Decrease in paw volume by the effect of compound at a dose of 75 mg/kg; how it was run: as §2
Rattus norvegicus [8] = assay: Decrease in paw volume by the effect of compound at a dose of 100 mg/kg; how it was run: as §2
Rattus norvegicus [9] = assay: Decrease in paw volume was evaluated at dose 25 mg/kg; how it was run: as §2

| Compound | ED50 (Mus musculus [1]) | ED50 (Rattus norvegicus [3]) | also measured |
| --- | --- | --- | --- |
| COc1ccc(-c2nc(S(=O)(=O)C(C)C)[nH]c2-c2ccc(OC)cc2)cc1 | > 130 mg/kg |  |  |
| FC(F)(F)Sc1nc(-c2ccccc2)c(-c2ccccc2)[nH]1 | > 130 mg/kg |  | Decrease (Rattus norvegicus [2]): 27% |
| O=S(=O)(CC(F)(F)C(F)(F)F)c1nc(-c2ccccc2)c(-c2ccccc2)[nH]1 | > 130 mg/kg | > 100 mg/kg |  |
| COc1ccc(-c2nc([S+](C)[O-])[nH]c2-c2ccc(OC)cc2)cc1 (stereo not drawn) | > 135 mg/kg | 6.5 mg/kg |  |
| COc1ccc(-c2nc([S+]([O-])CC(C)=O)[nH]c2-c2ccc(OC)cc2)cc1 (stereo not drawn) |  | 35 mg/kg | ED50 (Mus musculus [4]): 135 mg/kg |
| COc1ccc(-c2nc([S+]([O-])CC(F)(F)F)[nH]c2-c2ccc(OC)cc2)cc1 (stereo not drawn) |  | 11 mg/kg |  |
| CSc1nc(-c2ccc(F)cc2)c(-c2ccc(C(F)(F)F)cc2)[nH]1 | > 130 mg/kg |  |  |
| COc1ccc(-c2nc(SC(C)C)[nH]c2-c2ccc(OC)cc2)cc1 |  |  | Decrease (Rattus norvegicus [5]): 38% |
| Fc1ccc(-c2nc(SC(F)F)[nH]c2-c2ccc(F)cc2)cc1 | > 130 mg/kg |  |  |
| CSc1nc(-c2ccc(C(F)(F)F)cc2)c(-c2ccccc2)[nH]1 | > 130 mg/kg |  | Decrease (Rattus norvegicus [6]): 41% |
| Fc1ccc(-c2nc(SC(F)(F)C(F)F)[nH]c2-c2ccccc2)cc1 | > 130 mg/kg | 0.18 mg/kg |  |
| CS(=O)(=O)c1nc(-c2cccc(F)c2)c(-c2ccccc2)[nH]1 | > 130 mg/kg |  | Decrease (Rattus norvegicus [7]): 32% |
| COc1ccc(-c2[nH]c(SC(F)(F)C(F)F)nc2-c2ccc(F)cc2)cc1 | > 130 mg/kg |  |  |
| FC(Br)C(F)(F)Sc1nc(-c2ccccc2)c(-c2ccccc2)[nH]1 (stereo not drawn) | > 130 mg/kg | 11 mg/kg |  |
| COc1ccc(-c2nc(S(=O)(=O)C(F)(F)C(F)F)[nH]c2-c2ccc(OC)cc2)cc1 |  | 1.4 mg/kg |  |
| CSc1nc(-c2ccc(Cl)cc2)c(-c2ccc(C(F)(F)F)cc2)[nH]1 | > 130 mg/kg |  |  |
| CS(=O)(=O)c1nc(-c2ccc(F)cc2)c(-c2ccccc2)[nH]1 |  | > 9 mg/kg | ED50 (Mus musculus [4]): 135 mg/kg |
| CCCCSc1nc(-c2ccccc2)c(-c2ccccc2)[nH]1 | > 130 mg/kg | > 75 mg/kg |  |
| C[S+]([O-])c1nc(-c2cccc(Cl)c2)c(-c2ccccc2)[nH]1 (stereo not drawn) | > 130 mg/kg |  | Decrease (Rattus norvegicus [7]): 77% |
| CCCCS(=O)(=O)c1nc(-c2ccccc2)c(-c2ccccc2)[nH]1 | > 130 mg/kg | > 100 mg/kg |  |

| Compound | ED50 (Mus musculus [1]) | ED50 (Rattus norvegicus [3]) | also measured |
| --- | --- | --- | --- |
| C[S+]([O-])c1nc(-c2ccc(F)cc2)c(-c2ccc(F)cc2)[nH]1 (stereo not drawn) | > 130 mg/kg |  |  |
| Cl.Nc1ccc(-c2[nH]c(S(=O)(=O)C(F)(F)C(F)F)nc2-c2ccc(F)cc2)cc1 |  | > 3 mg/kg |  |
| COc1ccc(-c2[nH]c(S(=O)(=O)C(F)(F)C(F)F)nc2-c2ccccc2Cl)cc1 |  | 6 mg/kg |  |
| C=CCS(=O)(=O)c1nc(-c2ccc(OC)cc2)c(-c2ccc(OC)cc2)[nH]1 | > 130 mg/kg | 10 mg/kg |  |
| FC(F)(F)C(F)(F)CSc1nc(-c2ccccc2)c(-c2ccccc2)[nH]1 | > 135 mg/kg |  |  |
| C[S+]([O-])c1nc(-c2cccc(F)c2)c(-c2ccccc2)[nH]1 (stereo not drawn) | > 130 mg/kg |  | Decrease (Rattus norvegicus [8]): 67% |
| FC(F)C(F)(F)Sc1nc(-c2ccc(Cl)c(Cl)c2)c(-c2ccccc2)[nH]1 | > 130 mg/kg |  |  |
| FC(F)C(F)(F)Sc1nc(-c2ccc(C(F)(F)F)cc2)c(-c2ccccc2)[nH]1 | > 130 mg/kg |  |  |
| CCCC[S+]([O-])c1nc(-c2ccccc2)c(-c2ccccc2)[nH]1 (stereo not drawn) | > 130 mg/kg | > 100 mg/kg |  |
| FC(F)(F)CSc1nc(-c2ccc(Cl)cc2)c(-c2ccc(Cl)cc2)[nH]1 | > 130 mg/kg | 4 mg/kg |  |
| [O-][S+](CCC(F)(F)F)c1nc(-c2ccccc2)c(-c2ccccc2)[nH]1 (stereo not drawn) | > 130 mg/kg | > 75 mg/kg |  |
| CS(=O)(=O)c1nc(-c2ccc(F)cc2)c(-c2ccc(F)cc2)[nH]1 | > 130 mg/kg |  |  |
| FC(F)C(F)(F)Sc1nc(-c2ccc(Cl)cc2)c(-c2ccccc2)[nH]1 | > 130 mg/kg |  |  |
| CCS(=O)(=O)c1nc(-c2ccccc2)c(-c2ccccc2)[nH]1 | > 135 mg/kg |  | Decrease (Rattus norvegicus [8]): 32% |
| FC(F)C(F)(F)Sc1nc(-c2ccc(Cl)cc2)c(-c2ccc(C(F)(F)F)cc2)[nH]1 | > 130 mg/kg |  | Decrease (Rattus norvegicus [2]): 35% |
| Fc1ccc(-c2nc(SC(F)(F)C(F)F)[nH]c2-c2ccc(C(F)(F)F)cc2)cc1 | > 130 mg/kg |  |  |
| [O-][S+](CC(F)(F)C(F)(F)F)c1nc(-c2ccccc2)c(-c2ccccc2)[nH]1 (stereo not drawn) | > 130 mg/kg | > 75 mg/kg |  |
| Cc1ccc(-c2nc(SC(F)(F)C(F)F)[nH]c2-c2ccc(C)cc2)cc1 | > 130 mg/kg | 27 mg/kg |  |
| O=S(=O)(CCC(F)(F)C(F)(F)F)c1nc(-c2ccccc2)c(-c2ccccc2)[nH]1 | > 130 mg/kg | > 75 mg/kg |  |
| CSc1nc(-c2ccc(C)cc2)c(-c2ccc(C)cc2)[nH]1 | > 130 mg/kg |  | Decrease (Rattus norvegicus [9]): 26% |
